Non-standard residues stand in square brackets, D forms with d. Residues, ends and D or L forms follow the SMILES beside them. NMeY = CN[C@@H](Cc1ccc(O)cc1)C(=O)O; dNMeF = CN[C@H](Cc1ccccc1)C(=O)O; Sar = CNCC(=O)O
Assays:
Plasmodium falciparum [1] = test: Antimalarial activity against multidrug-resistant Plasmodium falciparum K1 at 10 ug/mL; type: functional
How it was run: (§1)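 Multidrug-resistant P. falciparum K1 cultures assayed by microculture radioisotope technique (Desjardins method). IC50 determined, and percent inhibition measured at a single concentration of 10 µg/mL.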

Plasmodium falciparum [2] = test: Antimalarial activity against multidrug-resistant Plasmodium falciparum K1; type: functional, organism-based; how it was run: as §1
KB = test: Cytotoxicity against human KB cells; type: functional, cell-based
How it was run: (§2)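 Colorimetric cytotoxicity assay on KB (oral epidermoid carcinoma), BC (breast cancer), NCI-H187 (small cell lung cancer) and Vero (African green monkey kidney fibroblast) cells. Values reported as IC50 (µM).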

Vero = test: Cytotoxicity against african green monkey Vero cells; type: cell-based; details: Chlorocebus sabaeus; how it was run: as §2
[3] = Cytotoxicity against human BC cells; type: functional, cell-based; how it was run: as §2
NCI-H187 = test: Cytotoxicity against human NCI-H187 cells; type: functional, cell-based; how it was run: as §2

Row | SMILES | inhibition at 10 µg/mL (Plasmodium falciparum [1]) [%] | IC50 (Plasmodium falciparum [2]) [µM] | further results
1 | COc1cc(OC)c2c(O)c3c(c(-c4c5c(c(O)c6c(OC)cc(O)cc46)CO[C@@H](C)[C@H]5O)c2c1)[C@H](O)[C@H](C)OC3 | < 50 | – | –
2 | COc1cc(OC)c2c(O)c3c(c(-c4c(O)cc(OC)c5c(O)c6c(cc45)[C@H](O)[C@H](C)OC6)c2c1)[C@H](O)[C@H](C)OC3 | – | 3.3 | –
3 | COc1cc(OC)c2c(O)c3c(c(-c4c5c(c(O)c6c(OC)cc(OC)cc46)CO[C@@H](C)[C@H]5OC(C)=O)c2c1)[C@H](OC(C)=O)[C@H](C)OC3 | – | 3.3 | –
4 | COc1cc(OC)c2c(O)c3c(c(-c4c5c(c(O)c6c(OC)cc(O)cc46)CO[C@@H](C)[C@H]5OC(C)=O)c2c1)[C@H](OC(C)=O)[C@H](C)OC3 | < 50 | – | –
5 | COc1cc(OC)c2c(O)c3c(c(-c4c5c(c(O)c6c(OC)cc(OC)cc46)CO[C@@H](C)[C@H]5O)c2c1)[C@H](O)[C@H](C)OC3 | < 50 | 8.1 | –
6 | COc1cc(OC)c2c(O)c3c(c(-c4c(OC)cc(OC)c5c(O)c6c(cc45)[C@H](O)[C@H](C)OC6)c2c1)[C@H](O)[C@H](C)OC3 | < 50 | 12 | –
7 | CC[C@H](C)[C@@H]1NC(=O)[C@H](Cc2ccc(O)cc2)N(C)C(=O)[C@H](Cc2ccccc2)NC(=O)CN(C)C(=O)[C@@H]2CCCN2C(=O)[C@@H](Cc2ccccc2)N(C)C(=O)[C@H](CC(C)C)NC1=O [CORDYHEPTAPEPTIDE A] (cyclo(F[NMeY]IL[dNMeF]P[Sar])) | – | 3.8 | IC50 (KB): 0.78 µM; IC50 (Vero): 14 µM; IC50 [3]: 0.2 µM; IC50 (NCI-H187): 0.18 µM

Source: ChEMBL document CHEMBL1141306, “ES-242 derivatives and cycloheptapeptides from Cordyceps sp. strains BCC 16173 and BCC 16176” (J Nat Prod, 2007)
